Out of some 2,500 compounds screened, about 1,200 (48%) were called active.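 How the source made its calls: active means mean activation above the low control average plus 3 SD, as set in the primary screen (cut at about 12% in these data); inactive means the rest.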 The set was probably picked from earlier hits. The list shows a part of the results.

The target of the assay is Troponin I, cardiac muscle (Homo sapiens) + Troponin T, cardiac muscle (Homo sapiens) + Troponin C, slow skeletal and cardiac muscles (Homo sapiens) (UniProt P19429+P45379+P63316). As to the kind of experiment: calcium sensitizers of cardiac thin filaments – biochemical, IANBD-TnC fluorescence, triplicate, confirmation (AID 504383).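 Further: 0% = DMSO at 0.472 mM calcium and 100% = DMSO at 2.9 mM calcium.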 The note with it: IANBD-labeled cardiac RTF, Ca2+ sensitivity fluorescence; at 7.2 µM; hits give high values; scaled from EC20 to saturating calcium; tested at EC20 calcium, 0.472 mM. The procedure, abridged:
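material = labelled regulated thin filaments | probe or stimulus = Ca2+ 0.472 mM, EC20 level | dosing = single nominal compound dose of 7.2 µM | schedule = 15 min at 25 °C | signal = fluorescence intensity of labelled filaments | evaluation = fluorescence gain scaled between EC20 and EC100 calcium controls | benchmarks = low control EC20 calcium, high control EC100 calcium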
For `CCOc1ccccc1N(CC(=O)Nc1ccc(OC)c(OC)c1)S(=O)(=O)c1ccccc1`, the activation was 5.99% (inactive).

With `Cc1cccn2c(=O)c3cc(C#N)c(=NC(=O)c4cccs4)n(CCCOC(C)C)c3nc12`, the activation is 4.3% (inactive).

Turning to `COc1ccc(-c2csc(N3CCN(c4cc5c(cc4Cl)nc(-c4ccncc4)n5CCOCCO)CC3)n2)cc1`, the activation is 2.85% (inactive).

For `COC(=O)CCC(=O)OC1(C)C(=O)C=C2C=C(C3CC3)N(c3cccc(C#N)c3)C=C2C1=O` (stereo unspecified), the activation is 0.81% (inactive).

As to `Cc1nc2c(C#N)cnn2c2c1CCN(Cc1ccccc1)N2C`, the activation was 389% (active).

Consider `COCCOC(=O)c1sc(=S)n(CCOC)c1N`, for which the activation was 7.49% (inactive).

As to `CSc1nnc(N(CCC#N)CCC#N)s1`, the activation was 35.1% (active).

`O=C1CCC(=O)N1CC(O)COc1ccccc1` (stereo unspecified): the activation is 255% (active).

As to `N#C/C(=C\c1ccccn1)c1nc2ccccc2s1`, the activation was 14.5% (active).

In the case of `O=C(Nc1ccccc1-c1ccccc1)c1ccc(Cl)c([N+](=O)[O-])c1`, the activation was 48.5% (active).

As for `NC(=O)c1c(N)sc2c1CCCCC2`, the activation was 7.59% (inactive).

As to `CCc1ccc(Nc2n[n+](-c3ccccc3)c(-c3ccc(N(CC)CC)cc3)s2)cc1`, the activation is 5.32% (inactive).

Consider `COC(=O)C1=NN(C(=O)c2ccc(Br)cc2)C(O)(C(C)(C)C)C1` (stereo unspecified), for which the activation is 13.4% (active).

On to `CCOC(=O)c1c(C(C)(C)C)oc2ccc(OCC#N)cc12`, for which the activation was 8.86% (inactive).

As for `Cc1cc(NC(=O)CCC(=O)N(CCC(C)C)C(C(=O)NC2CCCC2)c2cccnc2)no1` (stereo unspecified), the activation was 3.5% (inactive).

As to `COC(=O)c1c(NC(=O)c2ccnn2C)sc(C)c1C`, the activation is 5.98% (inactive).

For the molecule `CN1c2ccc(C=O)c3c(C=O)ccc(c23)N(C)C1(C)C`, the activation is 1.58% (inactive).

Regarding `Cc1ccc(N2CN(Cc3cccnc3)CNC2=S)cc1`, the activation was 13.6% (active).

As for `Oc1[nH]c2ccccc2c1N=Nc1ccccc1Cl`, the activation is 4.59% (inactive).

Turning to `c1ccc2c(c1)CCCN2Cc1nnnn1CC1CCCO1` (stereo unspecified), the activation is 7.11% (inactive).

Regarding `CCC(=O)Nc1ccc2oc(-c3cccnc3)nc2c1`, the activation was 210% (active).

As for `O=C(Cn1cc(/C=N/NC(=O)c2cccc3ccccc23)c2ccccc21)Nc1ccc(F)cc1`, the activation was 56.1% (active).

As for `CN1CCc2c(sc(/N=C/c3cccs3)c2C(N)=O)C1`, the activation is 2.64% (inactive).

Take `CCCCCCN1C=CC(=C/C=C(\C#N)C(=O)OCC)C=C1`: the activation was 501% (active).

As for `CC(C)(C)C(=O)c1sc2nc(-c3cccs3)cc(C(F)(F)F)c2c1N`, the activation was 12.4% (active).

In the case of `Cc1cc(C=C2C(=O)CCCC2=O)c(C)n1-c1ccccc1`, the activation is 3.1% (inactive).

Turning to `COc1ccc(COc2cc(-c3cccc(OC)c3)nc3ccc(NC(=O)c4ccc(C)cc4)cc23)cc1`, the activation was 1.71% (inactive).

On to `OCCc1c[nH]c2ccccc12`, for which the activation is 6.66% (inactive).

In the case of `Cc1ccc(NC(=O)CN(C)c2ccc(S(=O)(=O)N3CCCC3)cn2)cc1`, the activation was 94.3% (active).

`Cc1nnc(NC(=O)CS(=O)(=O)Cc2ccccc2)s1`: the activation was 5.16% (inactive).

With `CC(C)c1ccc(NS(=O)(=O)c2cccc3cccnc23)cc1`, the activation is 446% (active).

`CC(C)(C)c1ccc(C(=O)Nc2cccc3ncccc23)cc1`: the activation is 10.2% (inactive).

With `CCN1CC=C2C(C1)C(c1ccc(Cl)s1)C(C#N)=C(N)C2(C#N)C#N` (stereo unspecified), the activation is 19.5% (active).

With `Cc1cc(N2C(=O)C(O)=C(C(=O)c3cccs3)C2c2ccc(F)cc2)no1` (stereo unspecified), the activation was 23.8% (active).

Take `COC(=O)C1=C(C(=O)c2ccc(C)cc2)C(c2ccc(OC)c(OC)c2)n2nnnc2N1` (stereo unspecified): the activation was 9.37% (inactive).

Take `CCC(CC)c1nc(C#N)c(NC(C)c2ccccc2)o1` (stereo unspecified): the activation was 3.34% (inactive).

`CC(=O)Nc1sc2c(c1-c1nc3ccccc3s1)CN(C(C)C)CC2`: the activation was 3.29% (inactive).

Regarding `CC(C)c1nnc(N2C(=O)C(O)=C(C(=O)c3cccs3)C2c2ccccc2)s1` (stereo unspecified), the activation is 7.93% (inactive).

For `O=C(COC(=O)/C=C/c1ccccc1[N+](=O)[O-])NNC(=O)c1ccc(F)cc1`, the activation is 9.23% (inactive).

As for `Cc1cc(N/C=C\c2nnnn2-c2ccc(F)cc2)no1`, the activation is 979% (active).

As for `N#C/C(=C\c1ccc(N2CCOCC2)o1)C(=O)NCC1CCCO1` (stereo unspecified), the activation is -0.28% (inactive).

In the case of `COc1ccc(N2C(=O)[C@@H]3[C@H](C2=O)[C@H]2c4ccccc4C=CN2[C@@H]3C(=O)Nc2ccccc2)cc1`, the activation was 55.7% (active).

As to `Cc1cc(/C=C2/C(=O)N(C)C(=S)N2C)ccc1N1CCCC1`, the activation is 106% (active).

Regarding `CCOC(=O)c1cnc2c(C)c(Cl)ccc2c1N1CCOCC1`, the activation is 80.7% (active).

With `Fc1ccc(-c2nc3ccncc3[nH]2)cc1`, the activation was 13% (active).

Take `O=C(Cn1c(=O)c(=O)n(Cc2ccccc2)c2ccc(Cl)cc21)Nc1ccc(F)cc1F`: the activation was 1.32% (inactive).

Turning to `O=C(O)c1ccccc1CSc1nnnn1-c1ccccc1`, the activation was 51.1% (active).

Take `Cc1cccc(N=Cc2[nH]c3ccc(Br)c(Cl)c3c2O)c1`: the activation is 4.45% (inactive).

For `COCCN(C(=O)CN1CCCc2ccccc21)c1c(N)n(Cc2ccccc2)c(=O)[nH]c1=O`, the activation is 18.8% (active).

Regarding `O=C(CSc1ccc(Cl)cc1)Nc1nnc(-c2cccc([N+](=O)[O-])c2)s1`, the activation is -1.31% (inactive).

`COc1cc(/C=C2\CCC(C)C3=C(c4cc(OC)c(OC)c(OC)c4)C(C#N)=C(N)OC32)cc(OC)c1OC` (stereo unspecified): the activation is 36.4% (active).

As for `S=C(Nc1ccc(N2CCOCC2)cc1)Nc1ccc2nc(-c3ccco3)c(-c3ccco3)nc2c1`, the activation is 43.1% (active).

In the case of `Cc1ccc(C)c(S(=O)(=O)N2CCCC2CNC(=O)C(=O)NC2CC2)c1` (stereo unspecified), the activation is 5.98% (inactive).

On to `CC(C(=O)NNS(=O)(=O)c1cccc(C(F)(F)F)c1)n1nnc(N2CCOCC2)n1` (stereo unspecified), for which the activation is 5.72% (inactive).

As to `COc1ccc(N=Cc2c(O)c3ccccc3n2C(C)=O)cc1`, the activation was 13.7% (active).

In the case of `O=C(O)C1CCCCC1C(=O)Nc1ccc(-c2ccccc2)cc1` (stereo unspecified), the activation is 8.12% (inactive).

With `CCOC(=O)c1cccc(NC(=O)CSc2nc(N)cc(N)n2)c1`, the activation was 2.77% (inactive).

For the molecule `COCCN(CCOC)Cc1c(O)ccc2c1O/C(=C\c1ccc(C)o1)C2=O`, the activation was 3.93% (inactive).

Regarding `CN1CCC[C@@H]1CCNC(=O)c1cccc2c1C(=O)c1ccc(N3CCCC3)cc1S2(=O)=O`, the activation was -0.88% (inactive).

Turning to `CC(C(=O)O)N1C(=O)/C(=C/c2cccn2C)SC1=S` (stereo unspecified), the activation was 23.1% (active).

For the molecule `CS(=O)(=O)Nc1nc2n(n1)C(c1ccccc1)C=C(c1ccc(Br)cc1)N2` (stereo unspecified), the activation was 35.8% (active).

`CN(C)c1ccc(/C=C/c2cc[n+](C)c3ccccc23)cc1`: the activation was 6.25% (inactive).

For `C=CCN1C=CC(=CC=C(C#N)C#N)C=C1`, the activation is 668% (active).

Turning to `COc1ccccc1-[n+]1c(C)cc(/C=C2\Sc3ccccc3N2C)cc1C`, the activation was 12% (active).

For the molecule `CCN1C(=O)c2cccc3c(NC(=O)c4ccc5c(c4)OCCO5)ccc1c23`, the activation was 1730% (active).

As to `C=CCn1c(O)c(CN2CCN(Cc3ccccc3)CC2)c(C)c(C#N)c1=O`, the activation was 3.99% (inactive).

In the case of `CCOC(=O)N1CCN(C(=S)Nc2ccccc2C)CC1`, the activation was 32.7% (active).

For the molecule `COCCN=c1scc(-c2cc(OC)c(OC)c(OC)c2)n1/N=C/c1c(C)[nH]c2ccccc12`, the activation was 72.2% (active).

On to `c1ccc2c(c1)CCCN2Cc1nnc2n1CCCCC2`, for which the activation was 92% (active).

Regarding `CCOC(=O)c1sc(-c2ccc(F)cc2)cc1NC(=O)Nc1ccccc1OC`, the activation was 37.5% (active).

With `CSCCC(NC(=O)c1ccc(Cl)cc1)C(=O)OCC(=O)c1ccc[nH]1` (stereo unspecified), the activation was 9.46% (inactive).

On to `COc1ccc(C2CC(c3ccncc3)=NN2c2ccc(S(N)(=O)=O)cc2)cc1` (stereo unspecified), for which the activation is 13.1% (active).

With `CC(=O)c1ccc2noc(-c3ccc(C)cc3)c2c1`, the activation is 6.52% (inactive).

For `NC(=O)CC(NC(=O)c1ccc(Br)cc1)c1ccc(N2CCN(c3ccc(F)cc3)CC2)c([N+](=O)[O-])c1` (stereo unspecified), the activation was 42.4% (active).

`CCCCCCCCOc1ccc(C2OC34CCCCC3C(C#N)(C#N)C2(C#N)C(=N)O4)cc1` (stereo unspecified): the activation is 17.2% (active).

With `Cc1ccc(CNc2cccnc2)cc1`, the activation was 1.46% (inactive).

Take `O=C([O-])c1ccccc1-[n+]1c(-c2ccccc2)cc(-c2ccccc2)cc1-c1ccccc1`: the activation was 7.07% (inactive).

As for `O=S(=O)(Nc1nc2ccccc2nc1NCCO)c1cccc(Cl)c1`, the activation was 233% (active).

Consider `Cc1ccc(C(=O)N2C(=O)C(c3ccccc3)Oc3ccccc32)cc1` (stereo unspecified), for which the activation was 5.01% (inactive).

As to `COC(=O)C1=COC(C)C2CN3CCc4c([nH]c5ccccc45)C3CC12` (stereo unspecified), the activation is 12.5% (active).

Take `COc1ccc(Br)cc1S(=O)(=O)Nc1ncccc1C`: the activation was 68.3% (active).

For the molecule `C=CCn1c(C)cc(-c2csc(N)n2)c1C`, the activation was 9.08% (inactive).

For `Cc1ccc2c(c1)CCCN2CC(=O)N(C)c1c(N)n(Cc2ccccc2)c(=O)[nH]c1=O`, the activation is 1.27% (inactive).

For the molecule `Cn1cccc1/C=C1/SC(=S)N(CC(=O)O)C1=O`, the activation is 176% (active).

Take `C=CCOc1ccn(C)c(=O)n1`: the activation was 12.1% (active).

Consider `CN1/C(=C\C=C2/SC(=S)NC2=O)C(C)(C)c2ccccc21`, for which the activation was 10.1% (inactive).

As for `CCn1cc(C(=O)NCCC(=O)NCCO)c(=O)c2cc3c(cc21)OCO3`, the activation is 57.2% (active).

As for `CCCC(CCC(=O)Nc1ccc(S(N)(=O)=O)cc1)C(=O)O` (stereo unspecified), the activation was 8.1% (inactive).

`CC(C)(CO)NCC#Cc1ccccc1`: the activation was 5.16% (inactive).

In the case of `COc1cc2c3nnc(-c4ccc(F)cc4)c-3cn(Cc3ccc(C)cc3)c2cc1OC`, the activation was 3.15% (inactive).

In the case of `COc1cc(/C=C2\CC/C(=C\c3ccc(OCCO)c(OC)c3)C2=O)ccc1OCCO`, the activation is 7.54% (inactive).

Turning to `Cc1cc(C)n(C2CCCCC2OC(=O)CCc2ccccc2)n1` (stereo unspecified), the activation was 35.8% (active).

For the molecule `COc1ccc(N2CC(C(=O)Nc3nc(-c4ccccc4)c(C(C)=O)s3)CC2=O)c(OC)c1` (stereo unspecified), the activation is 12.4% (active).

In the case of `Nc1nc(SCC(=O)Nc2ccccc2)nc2nc3c(cc12)CCCC3`, the activation was 12.6% (active).

For `N#C/C(=C/c1ccc(N2CCCCCC2)o1)c1ccc(Cl)cc1`, the activation is 38.8% (active).

For `COc1ccc(N(CC(=O)Nc2ccccc2C(=O)NCC(C)C)S(C)(=O)=O)cc1`, the activation is 4.96% (inactive).

These data come from PubChem BioAssay AID504383 (The Scripps Research Institute Molecular Screening Center, 2011).
